BaF3 tox: parental Ba/F3 cell viability inhibition, counter-screen for JAK2V617F inhibitor project, murine pro-B, CellTiter-Glo luminescence | CellTiter-Glo ATP luminescence | AID 1486, 2009 | inhibition, % at 5.6 µM | 220,000 tested, 1.1% active;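 active means inhibition above a per-campaign cutoff, the mean inhibition of all tested compounds plus 3 SD, cut at about 27% in these data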;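 further: 0% = DMSO wells and 100% = JAK Inhibitor I control wells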
Ba/F3 V617F tox: reduced viability of JAK2V617F-dependent Ba/F3 cells, primary screen, JAK2V617F inhibitor project, cell-based, Ba/F3 EpoR-JAK2V617F, luminescence. ATP luminescence. 220,000 tested, 1.1% active. AID 1446, 2008. inhibition, % at 5.6 µM;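 active means inhibition above the campaign mean plus 3 SD over all tested compounds, cut at about 24% in these data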;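 further: cytokine-independent growth of Ba/F3 cells driven by EpoR plus mutant JAK2; 0% = DMSO-treated cells and 100% = JAK inhibitor I control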
b-catenin transl: modulators of beta-catenin nuclear translocation, primary screen, imaging, HeLa cells, immunofluorescence, high-content; nuclear translocation activity, % at 5 µM; 190,000 tested, 0.3% active; AID 1665, 2009;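 active means nuclear translocation activity above 50% at 5 µM, with a well cell count of 50 or more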;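 further: per-cell ratio of nuclear to cytoplasmic median beta-catenin stain intensity; plate controls were DMSO negative control for no effect and GSK-3 inhibitor IX positive control for full effect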
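Test system: human HeLa cells, native beta-catenin. Compound dosing: 5 µM primary single dose, 0.1% DMSO, 0.02–20 µM confirmation series. Incubation: compound exposure 24 h at 37°C. Detection: beta-catenin immunostaining with DAPI counterstain, 20x imaging, 6 fields/well. Read-out basis: Nuclear/cytoplasmic beta-catenin signal ratio, % activation.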
IEC-6 tox: cytotoxicity in IEC-6 intestinal epithelial cells, primary screen, cytotoxicity control for KLF5 inhibitor project, cell-based, luminescence | IEC-6 cytotoxicity, luminescence viability | inhibition, % at 5 µM | 290,000 tested, 0.78% active | AID 1825, 2009; in the data active means inhibition above about 22%;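 further: 0% = plate median of test compound wells and 100% = cytotoxic reference compound wells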
MT stabilizer: microtubule stabilizers in HeLa cells, primary screen, imaging, high-content imaging; % tubulin-high responders, % at 10 µM; 200,000 tested, 0.83% active; AID 2205, 2009; HeLa tubulin immunostaining HCS, 24 h; share of cells brighter than vehicle mean+2SD;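 active means plate Z-score above 3 for both tubulin-high and condensed-nucleus cell shares, with cell loss under 80%, at 10 µM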;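 further: anti alpha tubulin signal scored within the nucleus-defined area of each cell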
APP 5UTR inh: inhibitors of APP translation via 5'UTR reporter, primary screen, APP 5'UTR luciferase, SH-SY5Y cells. SH-SY5Y APP 5'UTR-luciferase reporter, luminescence. inhibition, % at 2 µM. 190,000 tested, 0.82% active;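 active means inhibition above a set limit, derived from the sample mean plus 3 SD, cut at about 45% in these data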
An asterisk follows results filed as active; x = no result shown. In the library only some 2.2% were active in any assay of this set; here they are far more common.

SMILES	BaF3 tox	Ba/F3 V617F tox	b-catenin transl	IEC-6 tox	MT stabilizer	APP 5UTR inh
O=C(OCCN1C(=O)c2cccc3c(N4CCOCC4)ccc(c23)C1=O)c1cccc(Cl)c1	7	-1	56*	-1	16*	15
COc1cc(NS(=O)(=O)c2ccc(NC(=O)/C=C/C(=O)O)cc2)nc(OC)n1	x	x	x	-4	x	x
CCS(=O)(=O)N1CCN(c2c(Cl)cccc2[N+](=O)[O-])CC1	6	2	-2	1	2	0
COc1ccccc1NC(=S)N=Nc1c(O)[nH]c2ccc(Br)cc12	-3	-3	-1	-4	x	x
O=C(Cn1ncc2c([nH]c3ccccc32)c1=O)NCC1CCN(Cc2ccccc2F)CC1	x	x	x	-1	x	x
CCCN(C(=O)C(=O)Nc1ccc2nc3n(c(=O)c2c1)CCCCC3)c1ccc(OCC)cc1	5	4	-1	0	x	x
N#Cc1ccc(N/N=C/c2cn(-c3ccccc3)nc2-c2ccccc2)c([N+](=O)[O-])c1	7	-1	x	0	3	75*
CCN(CC)CC#CC(O)(c1ccccc1)c1ccccc1	8	-1	-1	3	2	49*
CC(/C=N/NC(=O)CSc1nc2ccccc2n1C)=C\c1ccco1	4	-1	25	-4	17*	6
Cc1cccc(NC(=S)N/N=C/c2cccc(O)c2)c1C	51*	78*	2	13	x	x
COc1cc(C2C3=C(Nc4ncnn42)c2ccccc2CC3)cc(OC)c1OC (centres undefined)	90*	93*	135*	96*	18*	95*
COc1ccc(C(NC(C)=O)c2ccc3cccnc3c2O)c(OC)c1 (centres undefined)	x	x	-3	x	x	x
COC(=O)CSC1=C(C#N)C(c2ccc(F)cc2)CC(=O)N1 (centres undefined)	43*	2	-1	5	6	-28
CCN(CC(=O)NC1CCS(=O)(=O)C1)S(=O)(=O)c1ccccc1Cl (centres undefined)	x	x	x	-2	x	x
CCOC(=O)C(C)Sc1nc2c(cnn2-c2ccc(C)cc2)c(=O)[nH]1 (centres undefined)	1	-4	1	6	43*	-12
Cc1nn(-c2ccccc2)c(C)c1/C=N/NC(=O)c1cc(C(C)(C)C)[nH]n1	2	-3	0	0	3	-2
Cc1csc(NC(=O)CCc2c(C)nc3cc(-c4ccc(Cl)cc4)nn3c2C)n1	7	6	3	10	3	54*
CCOC(=O)c1c(C)[nH]c(C(=O)COC(=O)COc2ccccc2C=O)c1C	1	0	1	6	6	6
O=C(c1cc([N+](=O)[O-])ccc1N1CCCCC1)N1CCc2ccccc21	7	3	0	-3	17*	42
Cc1cc(C(C)(C)C)cc(C)c1Cn1c2[n+](c3ccc(C(F)(F)F)cc31)CCCCC2	53*	49*	-2	5	3	6
CCOc1cc(S(=O)(=O)NCc2cccs2)ccc1Cl	6	0	0	0	3	2
CCCc1cc(=O)[nH]c(SCC(=O)c2cc(C)n(CC(F)(F)F)c2C)n1	9	0	-2	-4	5	-31
Brc1ccc2c(c1)C(c1cccnc1)=NNC(c1cccs1)=N2	8	-1	18	-4	18*	-3
N#Cc1cnc2c(-c3ccccc3)c(-c3ccccc3)nn2c1N	1	2	-2	-1	5	-3
Cc1nc(C(F)(F)F)c(C(=O)N/N=C(\N)c2ccccn2)s1	8	1	0	5	4	57*
CCOc1ccccc1CN1CCN(C/C=C/c2ccc(OC)cc2)CC1CCO (centres undefined)	43*	4	1	11	2	15
CC(C)(C)c1nc2ccccc2c2nnc(SCC(=O)Nc3nccs3)n12	0	1	40	4	42*	-4
Cc1ccc(C(O)(COC(=O)C(C)C)COC(=O)C(C)C)c(O)c1	-2	1	-4	3	1	12
CN(C)S(=O)(=O)c1ccc(-c2csc(N/N=C/c3ccco3)n2)cc1	0	0	-1	11	x	x
CC(C)(C)c1ccc(-c2cc(N)n[nH]2)cc1	8	-2	x	-8	6	61*

Compound activity (PubChem)
